Assay results: BindingDB's records for doi:10.1016/j.bmcl.2005.03.058 (Wyeth Research, 2005)

Assays:
[1] = molecular target: T1, UDP-N-acetylenolpyruvoylglucosamine reductase (Escherichia coli (strain K12), UniProt P08373); assay: Inhibitory concentration against MurB enzyme in Escherichia coli
T1 sequence (P08373 whole entry): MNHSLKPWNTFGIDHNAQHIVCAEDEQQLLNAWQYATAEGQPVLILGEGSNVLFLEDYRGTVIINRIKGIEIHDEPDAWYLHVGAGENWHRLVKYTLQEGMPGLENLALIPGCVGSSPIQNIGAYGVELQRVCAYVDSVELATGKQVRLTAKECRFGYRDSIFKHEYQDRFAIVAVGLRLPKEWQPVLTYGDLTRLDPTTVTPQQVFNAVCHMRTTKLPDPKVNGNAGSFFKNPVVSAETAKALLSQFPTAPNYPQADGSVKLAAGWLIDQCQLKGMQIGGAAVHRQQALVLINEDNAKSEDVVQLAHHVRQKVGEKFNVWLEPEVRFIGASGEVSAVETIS
In short: (§1)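 Enzyme (20 nM) preincubated 20 min with inhibitor, then substrates added to final 50 µM EP-UNAG and 100 µM NADPH. Activity followed spectrophotometrically. At least six inhibitor concentrations between 1.5 and 50 µM per compound. IC50 from sigmoid Hill curve fit (0–100).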

[2] = molecular target: UDP-N-acetylglucosamine 1-carboxyvinyltransferase (Escherichia coli (strain K12), UniProt P0A749); assay: Inhibitory concentration against MurA enzyme in Escherichia coli
UDP-N-acetylglucosamine 1-carboxyvinyltransferase, sequence (P0A749 whole entry): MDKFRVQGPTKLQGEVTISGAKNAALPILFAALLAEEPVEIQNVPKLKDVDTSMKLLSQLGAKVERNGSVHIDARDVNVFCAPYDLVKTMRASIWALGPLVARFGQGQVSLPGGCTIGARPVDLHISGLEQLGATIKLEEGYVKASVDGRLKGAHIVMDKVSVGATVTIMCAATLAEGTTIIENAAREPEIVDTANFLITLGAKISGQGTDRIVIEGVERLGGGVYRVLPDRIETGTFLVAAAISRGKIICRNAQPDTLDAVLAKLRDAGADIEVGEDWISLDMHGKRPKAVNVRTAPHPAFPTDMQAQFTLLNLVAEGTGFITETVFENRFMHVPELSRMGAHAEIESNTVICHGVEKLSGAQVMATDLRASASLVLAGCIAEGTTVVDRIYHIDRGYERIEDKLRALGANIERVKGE
In short: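 Enzyme preincubated with inhibitor 10 min at 37 °C before substrates were added. Reaction ran 30 min at 37 °C and was stopped with malachite green reagent (0.03% malachite green, 1.4% ammonium molybdate, 1.3 N HCl) for phosphate read-out.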

[3] = molecular target: T2, UDP-N-acetylenolpyruvoylglucosamine reductase (Staphylococcus aureus, UniProt P61431); assay: Inhibitory concentration against MurB enzyme in Staphylococcus aureus; in short: as §1
T2 sequence (P61431 whole entry): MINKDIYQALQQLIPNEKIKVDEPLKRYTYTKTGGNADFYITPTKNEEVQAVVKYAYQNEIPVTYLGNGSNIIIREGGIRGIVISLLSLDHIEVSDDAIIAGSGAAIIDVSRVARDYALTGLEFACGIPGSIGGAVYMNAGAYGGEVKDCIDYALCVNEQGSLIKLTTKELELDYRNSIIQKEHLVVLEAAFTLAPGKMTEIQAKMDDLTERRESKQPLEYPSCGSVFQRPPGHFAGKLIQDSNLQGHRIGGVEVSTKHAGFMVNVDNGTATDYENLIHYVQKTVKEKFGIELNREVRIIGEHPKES

IC50 [1] [µM] | IC50 [2] [µM] | IC50 [3] [µM] | SMILES
50 | > 50 |  | COc1cccc(Cc2c(O)n(-c3ccc(Cl)cc3)n(-c3ccc(Cl)cc3)c2=O)c1 [1,2-Bis-(4-chloro-phenyl)-4-(3-methoxy-benzyl)-pyrazolidine-3,5-dione]
> 50 | > 50 | > 50 | O=c1c(Cc2ccccc2Cl)c(O)n(-c2ccc(Cl)cc2)n1-c1ccc(Cl)cc1 [4-(2-Chloro-benzyl)-1,2-bis-(4-chloro-phenyl)-pyrazolidine-3,5-dione]
50 | > 50 |  | CCC(CC)Cc1c(O)n(-c2ccc(Cl)cc2)n(-c2ccc(Cl)cc2)c1=O [1,2-Bis-(4-chloro-phenyl)-4-(2-ethyl-butyl)-pyrazolidine-3,5-dione]
> 50 | > 50 |  | O=c1c(Cc2ccccc2)c(O)n(-c2ccc(Cl)cc2)n1-c1ccc(Cl)cc1 [4-Benzyl-1,2-bis-(4-chloro-phenyl)-pyrazolidine-3,5-dione]
> 50 | > 50 | > 50 | CCN(CCc1c(O)n(-c2ccc(Cl)cc2)n(-c2ccc(Cl)cc2)c1=O)Cc1ccccc1 [4-[2-(Benzyl-ethyl-amino)-ethyl]-1,2-bis-(4-chloro-phenyl)-pyrazolidine-3,5-dione]
> 50 | > 50 |  | CCN(CC)CCc1c(O)n(-c2ccc(Cl)cc2)n(-c2ccc(Cl)cc2)c1=O [1,2-Bis-(4-chloro-phenyl)-4-(2-diethylamino-ethyl)-pyrazolidine-3,5-dione]
